The record followed here is ChEMBL document CHEMBL1781993, “Synthesis and biological evaluation of novel 7-acyl homocamptothecins as Topoisomerase I inhibitors” (Eur J Med Chem, 2011).

One may read the IC50 as the concentration that gives 50% inhibition.

The subject of one test is MDA-MB-435. Nature of the test: Cytotoxicity against human MDA-MB-435 cells after 3 days by MTT assay. The settings on record: MDA-MB-435, 72 h. It is filed as functional, cell-based. The gist of the method: (§1)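 After 3 days, MTT (5 mg/mL solution) was added and plates incubated a further 4 h. Formazan was dissolved in DMSO and absorbance read at 570 nm. Survival expressed as percentage of untreated control wells.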
(Formazan colour is commonly taken as a measure of viable cells.)

The next test relates to HCT-116. Nature of the test: Cytotoxicity against human HCT116 cells after 3 days by MTT assay. Format: functional, cell-based. The settings on record: HCT-116, 72 h. The gist of the method: as §1
The subject of another test is A549. Nature of the test: Cytotoxicity against human A549 cells after 3 days by MTT assay. Format: functional, cell-based. To be noted: A549, 72 h. The gist of the method: as §1
Test [1] has as its target T1, Topoisomerase I (Bos taurus) (UniProt Q2HPH0).
T1 sequence (whole entry): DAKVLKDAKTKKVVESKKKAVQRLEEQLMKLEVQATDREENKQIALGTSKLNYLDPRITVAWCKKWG
Nature of the test: Inhibition of calf thymus topoisomerase 1-mediated relaxation of supercoiled pBR322 at 10 uM after 15 mins using ethidium bromide staining by UV transilluminator analysis. The gist of the method: (§2)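 Topo I with DNA was reacted with compound at 37 °C for 15 min. Reactions were stopped with SDS (0.5% final), then 6× loading buffer (0.1 mM EDTA, 7% glycerol, 0.01% xylene cyanol FF, 0.01% bromophenol blue) was added. Products were separated by gel. Compound concentrations were 1, 10 and 50 µM, and a topo I plus DNA sample without drug served as reference.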

Test [2] deals with T1, Topoisomerase I (Bos taurus). Nature of the test: Inhibition of calf thymus topoisomerase 1-mediated relaxation of supercoiled pBR322 assessed as formation of nicked DNA at 1 to 50 uM after 15 mins using ethidium bromide staining by UV transilluminator. The method, boiled down: as §2
The target is the same in test [3]. Nature of the test: Inhibition of calf thymus topoisomerase 1-mediated relaxation of supercoiled pBR322 assessed as increase in cleavable complex level after 15 mins using ethidium bromide staining by UV transilluminator analysis. The method, boiled down: as §2

The source made the active and inactive calls. The calls are words filed in the database; no cut-off is given here.

`CCC1(O)CC(=O)OCc2c1cc1n(c2=O)Cc2c-1nc1ccc(OC)cc1c2C(=O)c1ccc(F)cc1` (racemic): the IC50 with MDA-MB-435 turned out to be 15900 nM; with HCT-116, 13100 nM; with A549, 7790 nM.
The corresponding values for `CCC1(O)CC(=O)OCc2c1cc1n(c2=O)Cc2c-1nc1ccc(OC)cc1c2C(=O)c1ccc(C)cc1` (racemic) are 7170 nM, 8170 nM and 3390 nM.
The corresponding values for `CCC1(O)CC(=O)OCc2c1cc1n(c2=O)Cc2c-1nc1ccc(OC)cc1c2C(=O)c1ccc(OC)cc1` (racemic) are 16300 nM, 2070 nM and 9250 nM.
Regarding `CCC1(O)CC(=O)OCc2c1cc1n(c2=O)Cc2c-1nc1ccc(OC)cc1c2C(=O)c1ccc(C(F)(F)F)cc1` (racemic), in test [1], the “topoisomerase I inhibition (qualitative call)” value (“topoisomerase I inhibition” for short) was “Active”. Further, the IC50 with MDA-MB-435 was 1480 nM; in the test with HCT-116, 1910 nM; in the test with A549, 625 nM.
As for `CCC1(O)CC(=O)OCc2c1cc1n(c2=O)Cc2c-1nc1ccc(OC)cc1c2C(=O)c1ccco1` (racemic), the inhibition entry in test [2] is “Active”. Moreover, the “topoisomerase I inhibition” value in test [1] is “Active”. Besides, the figures for the IC50 in the test with MDA-MB-435, in the test with HCT-116 and in the test with A549 were 2.18 nM, 294 nM and below 1 nM, respectively. Further, the inhibition entry in test [3] is “Dose-dependent effect”.
With `CCCC(=O)c1c2c(nc3ccc(OC)cc13)-c1cc3c(c(=O)n1C2)COC(=O)CC3(O)CC` (racemic), the IC50 is 198 nM in the test on MDA-MB-435, 268 nM in the test with HCT-116 and 14100 nM in the test with A549.
As to `CCC1(O)CC(=O)OCc2c1cc1n(c2=O)Cc2c-1nc1ccc(OC)cc1c2C(=O)c1cccs1` (racemic), the “topoisomerase I inhibition” value in test [1] is “Active”. The IC50 in the test with MDA-MB-435 worked out at 1610 nM; in the test with HCT-116, 2190 nM; in the test with A549 it was 607 nM.
As for `CCC1(O)CC(=O)OCc2c1cc1n(c2=O)Cc2c-1nc1ccc(OC)cc1c2C(=O)C1CCCCC1` (racemic), the IC50 with MDA-MB-435 is below 1 nM; in the test with HCT-116 it was 446 nM; with A549 it was 669 nM.
The corresponding values for `CCC1(O)CC(=O)OCc2c1cc1n(c2=O)Cc2c-1nc1ccc(OC)cc1c2C(=O)C1CC1` (racemic) are 48.2 nM, 5.93 nM and 2480 nM.
Taken in the same sequence, the figures for `CCC1(O)CC(=O)OCc2c1cc1n(c2=O)Cc2c-1nc1ccc(OC)cc1c2C(=O)c1ccc2ccccc2c1` (racemic) were above 100000 nM, 22800 nM and above 100000 nM.
Taken in the same sequence, the figures for `CCC(=O)c1c2c(nc3ccc(OC)cc13)-c1cc3c(c(=O)n1C2)COC(=O)CC3(O)CC` (racemic) were 63.3 nM, 56 nM and 8960 nM.
For `CCC1(O)CC(=O)OCc2c1cc1n(c2=O)Cc2c-1nc1ccc(OC)cc1c2C1CCCC1` (racemic), in test [1], the “topoisomerase I inhibition” value is “Active”. For the same compound, the IC50 came to 41.5 nM with MDA-MB-435, 71.4 nM in the test with HCT-116 and 730 nM in the test with A549.
Regarding `CCC1(O)CC(=O)OCc2c1cc1n(c2=O)Cc2c-1nc1ccc(OC)cc1c2C(=O)c1cc(C)cc(C)c1` (racemic), the IC50 is above 100000 nM with MDA-MB-435, 26300 nM in the test with HCT-116 and 48000 nM with A549.
With `CCCCCCC(=O)c1c2c(nc3ccc(OC)cc13)-c1cc3c(c(=O)n1C2)COC(=O)CC3(O)CC` (racemic), the “topoisomerase I inhibition” value in test [1] was “Active”. Further, the 50% inhibitory concentration (IC50) was found to be 133 nM with MDA-MB-435, 317 nM in the test with HCT-116 and 478 nM with A549.
As for `CC[C@@]1(O)C(=O)OCc2c1cc1n(c2=O)Cc2cc3ccccc3nc2-1`, the inhibition result in test [1] is “Active”. Moreover, the inhibition entry in test [3] was “Dose-dependent effect”.
In the case of `CCC1(O)CC(=O)OCc2c1cc1n(c2=O)Cc2c-1nc1ccc(OC)cc1c2C(=O)c1ccc(Cl)cc1` (racemic), the half-maximal inhibitory concentration (IC50) in the test with MDA-MB-435 was 2090 nM; in the test on HCT-116, 3020 nM; in the test with A549, 665 nM.
With `CCC1(O)CC(=O)OCc2c1cc1n(c2=O)Cc2c-1nc1ccc(OC)cc1c2C(=O)C1CCCC1` (racemic), the inhibition entry in test [2] was “Active”. In test [1], the “topoisomerase I inhibition” value was “Active”. Further, the IC50 is below 1 nM in the test with MDA-MB-435, 2.17 nM in the test with HCT-116 and 430 nM in the test with A549. For the same compound, the inhibition result in test [3] was “Dose-dependent effect”.
For `CCC1(O)CC(=O)OCc2c1cc1n(c2=O)Cc2c-1nc1ccc(OC)cc1c2C(=O)C(C)C` (racemic), the IC50 in the test on MDA-MB-435 was 21.6 nM; with HCT-116, 404 nM; with A549 it was 2270 nM.
Taken in the same sequence, the figures for `CCCCC(=O)c1c2c(nc3ccc(OC)cc13)-c1cc3c(c(=O)n1C2)COC(=O)CC3(O)CC` (racemic) were 198 nM, 277 nM and 7030 nM.
Taken in the same sequence, the figures for `CCC1(O)CC(=O)OCc2c1cc1n(c2=O)Cc2c-1nc1ccc(OC)cc1c2C1CCCCC1` (racemic) were 76.1 nM, 118 nM and 657 nM.
The corresponding values for `CC[C@@]1(O)C(=O)OCc2c1cc1n(c2=O)Cc2cc3c(CN(C)C)c(O)ccc3nc2-1` [TOPOTECAN] are 448 nM, 1100 nM and 3160 nM.
`CCC1(O)CC(=O)OCc2c1cc1n(c2=O)Cc2c-1nc1ccc(OC)cc1c2C(=O)c1ccccc1` (racemic): the IC50 is 2210 nM in the test on MDA-MB-435, 2940 nM with HCT-116 and 1770 nM in the test with A549.
